# HSV augment = enhancers of HSV replication in host cells, fold increase, host cell viability; maximum fold increase; HSV replication augmentation in cells; 220,000 compounds, 0.005% hits; AID 1956, 2009; in the data active = maximum fold increase above about 1.5; inconclusive = no clear call, values can overlap the other calls; tested in PC3 cells
# bCat nuc transl = modulators of beta-catenin nuclear translocation, primary screen, imaging, HeLa cells, immunofluorescence, high-content | nuclear translocation activity, % at 5 µM | 190,000 compounds, 0.3% hits;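 active = nuclear translocation activity above 50% at 5 µM, with a well cell count of 50 or more; inconclusive = wells under 50 cells across six images, flagged as toxic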;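 also: per-cell ratio of nuclear to cytoplasmic median beta-catenin stain intensity; plate controls were DMSO negative control for no effect and GSK-3 inhibitor IX positive control for full effect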
#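 Signal – beta-catenin immunofluorescence imaging with DAPI · Test system – human HeLa cell line · Dosing – 5 µM primary single dose, 0.1% DMSO, 0.02–20 µM confirmation series · Measure – % activation, nuclear-to-cytoplasmic median beta-catenin signal ratio per cell · Incubation – 24 h compound exposure at 37°C, 5% CO2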
# ROMK primary = ROMK potassium channel modulators, primary screen, cell-based, thallium flux, MLSMR library | AID 1918, 2009 | B-score at 10 µM | 130,000 compounds, 2% hits | Tet-inducible ROMK, thallium flux fluorescence; actives lie on both sides;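 active = signal ratio slope over the read window, or its plate-corrected B-score, at least 3 SD from the plate mean, either direction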;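 also: B-score of the F/F0 ratio slope over 7 to 12 s after thallium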
# Target sequence (P48048 whole entry, looked up): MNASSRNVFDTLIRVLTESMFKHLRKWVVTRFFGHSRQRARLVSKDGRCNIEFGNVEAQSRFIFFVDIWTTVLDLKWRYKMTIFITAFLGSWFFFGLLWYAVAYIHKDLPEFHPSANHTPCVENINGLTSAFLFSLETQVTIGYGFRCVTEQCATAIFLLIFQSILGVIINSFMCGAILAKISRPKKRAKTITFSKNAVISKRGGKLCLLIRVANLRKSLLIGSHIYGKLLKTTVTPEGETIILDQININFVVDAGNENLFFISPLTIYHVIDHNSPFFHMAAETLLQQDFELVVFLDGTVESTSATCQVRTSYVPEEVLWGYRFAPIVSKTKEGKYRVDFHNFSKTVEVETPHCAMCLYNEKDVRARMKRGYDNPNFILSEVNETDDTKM
# MT stabilize HCS = microtubule stabilizers in HeLa cells, primary screen, imaging, high-content imaging; AID 2205, 2009; 200,000 compounds, 0.83% hits; HeLa tubulin immunostaining HCS, 24 h; share of cells brighter than vehicle mean+2SD; % tubulin-high responders, % at 10 µM;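 active = plate Z-score above 3 for both tubulin-high and condensed-nucleus cell shares, with cell loss under 80%, at 10 µM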;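 also: anti alpha tubulin signal scored within the nucleus-defined area of each cell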
# Insulin prom inh = inhibitors of insulin promoter-driven GFP, primary screen, imaging, TRM-6 cells (human fetal islet line), eGFP reporter, cell count. reporter expression induced with tamoxifen. inhibition, % at 2 µM. 130,000 compounds, 0.9% hits. AID 1273, 2008;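 active = inhibition above the mean plus 3 SD, with well images judged a real hit on visual review, cut at about 60% in these data, passing the limit was not always enough; inconclusive = inhibition over the cutoff but images rejected on review; inactive = inhibition not above the cutoff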
# ROMK retest = ROMK channel modulator hit retest, confirmation, cell-based, thallium flux, duplicate, resupplied hits; AID 1917, 2009; normalized thallium flux (F/F0 slope) at 10 µM; shares compounds with ROMK primary; 3,000 compounds, 54% hits; fluorescence ratio; stronger effect = lower value;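 active = Flux at 10 µM at least 3 SD below or above vehicle control mean in one or both replicates; inconclusive = no clear call, values can overlap the other calls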
# Starred values were filed as active, the others as inactive; i = inactive; u = inconclusive; x = no result given. In the library only some 2.4% were active in any assay of this set; here they are far more common.
SMILES,HSV augment,bCat nuc transl,ROMK primary,MT stabilize HCS,Insulin prom inh,ROMK retest
CC(C)(C)n1nnnc1C(c1ccc(Cl)cc1)N1CCCc2ccccc21 (stereo unspecified),i,2,x,3,8,x
CCOC(=O)C(NCCc1ccccc1)(NC(=O)CC)C(F)(F)F (stereo unspecified),i,-1,0.009,3,x,x
O=C(NC1CC1)c1ccc2c(Cl)c3c(nc2c1)CCCC3,i,2,x,2,21,x
Oc1c(Br)cc(Cl)cc1C=Nc1ccccc1Br,i,x,3.5*,3,-21,u
COc1ccc(Cn2c(CCCO)nc3ccccc32)cc1OC,i,x,0.13,2,26,x
CCCN1CCN(CCCNC(=S)Nc2ccc(OC)cc2)CC1,i,-4,1.1,3,33,x
Clc1ccccc1-c1nnc2sc(-c3ccc4c(c3)OCO4)nn12,i,2,0.15,8,-55,x
CCOc1ccc(CNCCNC(=O)c2nonc2N)cc1,i,-1,-0.00033,1,-36,x
COC(=O)c1sccc1-c1ccc(/C=N/OC(=O)c2ccccc2)o1,i,x,x,3,34,x
C/C(=N\N1CCN(C)CC1)c1ccc(Cl)c(Cl)c1,i,1,-1.4,2,x,x
Cc1ccccc1-n1c(O)c(/C=C/C=Nc2ccccc2)c(=O)[nH]c1=O,u,12,x,3,-20,x
CN(C)/C=N/c1c(C#N)cnn1-c1ncnc2sc(-c3ccccc3)cc12,i,8,x,3,x,0.063*
N=C1C(c2nc3ccccc3s2)=C(O)CN1Cc1ccccc1,i,1,-0.041,10,16,x
Cc1ccc2c(c1)N(C(C)C(=O)NCc1ccc3c(c1)OCO3)C(=O)CO2 (stereo unspecified),i,0,x,x,x,x
Cc1ccc(/C(O)=C/c2nc3cc(C)ccc3oc2=O)cc1,i,-2,-2.4*,x,x,0.048*
O=C(Nc1nnc(-c2ccccc2F)s1)C1CCN(S(=O)(=O)c2ccc(Cl)cc2)CC1,i,-3,x,2,x,0.078
CC1CCCN(c2ccc([N+](=O)[O-])cc2C(=O)c2ccccc2)C1 (stereo unspecified),i,60*,2.3,6,-350,0.09
Cc1ccc(C2C3=C(CC(C)(C)CC3=O)OC3=C2C(=O)CC(C)(C)C3)cc1,i,0,-0.041,6,x,x
COc1ccc(NC(=S)N(CCCN2CCC(C)CC2)Cc2cccs2)cc1Cl,i,0,-5.2*,3,x,0.055*
O=S(=O)(c1ccc(C2CCCCC2)cc1)N1CCCC1,i,-4,x,2,42,x
O=C(CCNC(=O)c1ccco1)Nc1ccc(SC(F)F)cc1,i,-2,-1.5,2,x,x
Cc1cc(/C=N/NC(=O)C(=O)NCc2ccccn2)c(C)n1-c1ccccc1,i,1,2.7*,2,19,0.089
Cc1ccc(-n2cc(CN3CCC(CO)(Cc4ccccc4)CC3)cn2)cc1,i,1,-5.2*,3,x,0.059*
CCN(CC)S(=O)(=O)c1ccc2[nH]c(=O)cc(C(=O)Nc3cccc(C(C)=O)c3)c2c1,i,0,0.084,5,x,x
COc1ccc(C(=O)NNC2=NCCCCC2)cc1,i,0,0.63,3,0,x
SMILES,HSV augment,bCat nuc transl,ROMK primary,MT stabilize HCS,Insulin prom inh,ROMK retest
O=C(CSc1ccc(-c2ccco2)nn1)NC1CCCC1,x,0,x,3,-38,0.081
Cc1nc(N/C(N)=N/S(=O)(=O)c2ccc([N+](=O)[O-])cc2)nc2ccccc12,i,-1,-0.7,2,30,x
O=C(NCCO)C1CCN(S(=O)(=O)c2ccc(F)cc2)CC1,x,-2,-6.9*,4,-50,0.073
O=C1CC(/C=C/c2ccc([N+](=O)[O-])cc2)=Nc2ccccc2N1,i,2,x,x,x,0.057*
Cc1nnc(-c2cnn(C)c2N)n1Cc1ccccc1,i,-12,0.29,1,42,x
Cc1nn(C)cc1CN(C)C(=O)c1cc(-c2ccccc2)nc2ccc(Br)cc12,i,-3,0.039,2,x,0.058*
S=C(NCCc1ccccc1)N1CCN(C2CCCCC2)CC1,i,-5,-2.7*,4,x,0.063*
CCOc1cc2c3c(c1)C(C)CC(C)(C)N3C(=O)C2=O (stereo unspecified),i,1,x,2,3,x
Cc1ccc(C(=O)n2nc(-c3cccnc3)nc2N)cc1,i,x,-0.21,3,14,x
CN(C#N)c1nc(Cl)nc(Nc2cccc(Cl)c2)n1,i,16,-1.3,6,-33,x
COc1cc(/C=C2/C(=O)NN(c3cccc(F)c3)C2=O)ccc1OC(=O)c1ccco1,i,2,-0.77,5,-35,x
CC1(C)N=C(N)N=C(N)N1c1ccc(OCCCOc2ccccc2)c(Cl)c1,i,-1,-3.1*,x,x,0.06*
Cn1c(=O)c2c(ncn2Cc2ccc(Cl)c(Cl)c2)n(C)c1=O,i,x,-2.1*,3,54,u
Cc1cccc(N2CCN(C(=O)c3ccc4c(c3)OCCO4)CC2)c1C,i,20,2.5,11,64,x
Cc1cc(NC(=O)CSc2ccccc2)no1,i,-3,x,3,-22,x
C/C(=N\NC(=O)c1cc2ccccc2cc1O)c1cc2ccccc2o1,i,-1,x,x,x,0.13*
CCOc1ccccc1NC(=O)CCC(=O)Nc1ccccc1OCC,i,-3,-0.99,1,4,x
O=C(CCN1C(=O)C2C3C=CC(C3)C2C1=O)N1CCN(c2ccc([N+](=O)[O-])cc2)CC1 (stereo unspecified),i,0,-2.2,5,-25,0.088
CC(C)(C)OC(=O)NCCCCCc1nnc(SCC(=O)Nc2cccc(Cl)c2)o1,i,2,-4.9*,4,-50,0.064*
CCCCCC(=O)Nc1nc(C)c(-c2csc(Nc3ccccc3OC)n2)s1,i,12,x,26,-56,x
COc1cccc(C(=O)C2CCCN(Cc3cccn3-c3cccnc3)C2)c1 (stereo unspecified),i,1,-2.9*,3,x,0.072
O=C(Nc1ccc2oc(=O)ccc2c1)c1cc([N+](=O)[O-])ccc1N1CCOCC1,i,-4,-7.3*,6,x,0.031*
O=C(c1ccc(Br)cc1)c1cc([N+](=O)[O-])ccc1N1CCOCC1,i,7,4.5*,16*,x,0.096
Cc1c([N+](=O)[O-])cc(S(=O)(=O)Nc2ccncc2)cc1[N+](=O)[O-],i,0,-4.2*,3,x,0.079
O=C(c1ccc(Cn2c(=S)[nH]c3cc4c(cc3c2=O)OCO4)cc1)N1CCN(c2ncccn2)CC1,i,-3,-0.27,3,-7,x
C=CCOC(=O)C1=C(C)OC(N)=C(C#N)C1c1c(C)nn(-c2ccccc2)c1Cl (stereo unspecified),i,-1,-4*,4,x,0.059*
O=C(/C=C/c1cn(CC(O)CN2CCOCC2)c2ccccc12)c1cccs1 (stereo unspecified),u,0,x,x,x,0.039*

# Screens from PubChem BioAssay.
